Source: ChEMBL document CHEMBL1759987, “2-Acylamino-5-chlorobenzophenones with enhanced selectivity towards malaria parasites” (Eur J Med Chem, 2011)

Assays:
[1] = Selectivity index, CC50 for HeLa cells to IC50 for Plasmodium falciparum; format: functional
[2] = tested on: Plasmodium falciparum; experiment: Antiplasmodial activity against multidrug- resistant Plasmodium falciparum Dd2 assessed as inhibition of [3H]hypoxanthine incorporation after 72 hrs; format: functional, organism-based
Summary of the method: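 Dd2 parasites kept in continuous culture and sorbitol-synchronized, then exposed to a range of concentrations for 72 h. Growth read by [3H]-hypoxanthine incorporation and converted to percent inhibition. IC50 taken from sigmoidal dose-response curves fitted with a Hill function. At least three independent repeats, reported as mean ± SEM.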

[3] = Cytotoxicity in human HeLa cells assessed as cell viability after 72 hrs; format: cell-based
Summary of the method: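 HeLa cells grown in RPMI 1640 with 10% heat-inactivated FBS and gentamicin at 37 °C. About 10,000 cells seeded per well, preincubated 48 h without compound. DMSO stocks (10 mg/ml) diluted 1:200 in medium and added, then 72 h at 37 °C, 5% CO2. Cells fixed with glutaraldehyde, stained with 0.05% methylene blue, eluted with 0.33 M HCl, OD read at 660 nm.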

| Structure (SMILES) | Ratio CC50/IC50 [1] | IC50 [2] [µM] | CC50 at 72 h [3] [µM] |
| --- | --- | --- | --- |
| Cl.N[C@@H](C(=O)Nc1ccc(Cl)cc1C(=O)c1ccccc1)c1ccccc1 | 1 | 9.25 | 12 |
| Cl.N[C@H](C(=O)Nc1ccc(Cl)cc1C(=O)c1ccccc1)c1ccccc1 | 3 | > 16 | 43 |
| CC(C)(C)OC(=O)N[C@@H](C(=O)Nc1ccc(Cl)cc1C(=O)c1ccccc1)c1ccccc1 | 17 | 6.18 | > 108 |
| CC(C)(C)OC(=O)N[C@H](C(=O)Nc1ccc(Cl)cc1C(=O)c1ccccc1)c1ccccc1 | 13 | 8.47 | > 108 |
| CN1CCN(C(=O)N[C@@H](C(=O)Nc2ccc(Cl)cc2C(=O)c2ccccc2)c2ccccc2)CC1 | 45 | 1.35 | 60 |
| CC(C)(C)OC(=O)N1CCN(C(C(=O)Nc2ccc(Cl)cc2C(=O)c2ccccc2)c2ccccc2)CC1 (centres undefined) | 11 | 8.21 | > 94 |
| O=C(c1ccccc1)c1cc(Cl)ccc1NC(=O)C(c1ccccc1)N1CCSCC1 (racemic) | 10 | 11.5 | > 111 |
| O=C(c1ccccc1)c1cc(Cl)ccc1NC(=O)C(c1ccccc1)N1CCC(CCO)CC1 (racemic) | 1 | 15 | 19 |
| CCCN1CCN(C(C(=O)Nc2ccc(Cl)cc2C(=O)c2ccccc2)c2ccccc2)CC1 (racemic) | 6 | 6.23 | 38 |
| COC(=O)CN1CCN(C(C(=O)Nc2ccc(Cl)cc2C(=O)c2ccccc2)c2ccccc2)CC1 (racemic) | 33 | > 3 | > 99 |
| O=C(O)CN1CCN(C(C(=O)Nc2ccc(Cl)cc2C(=O)c2ccccc2)c2ccccc2)CC1 (racemic) | 34 | > 3 | > 102 |
| NC(=O)CN1CCN(C(C(=O)Nc2ccc(Cl)cc2C(=O)c2ccccc2)c2ccccc2)CC1 (racemic) | 22 | 3.32 | 65 |
| CC(C)NC(=O)CN1CCN(C(C(=O)Nc2ccc(Cl)cc2C(=O)c2ccccc2)c2ccccc2)CC1 (racemic) | 41 | 0.98 | 40 |
| CN(C)CCN1CCN(C(C(=O)Nc2ccc(Cl)cc2C(=O)c2ccccc2)c2ccccc2)CC1 (racemic) | 15 | 2.56 | 39 |
| O=C(c1ccccc1)c1cc(Cl)ccc1NC(=O)C(c1ccc(F)cc1)N1CCN(CCO)CC1 (racemic) | 45 | 0.84 | 38 |
| O=C(c1ccccc1)c1cc(Cl)ccc1NC(=O)C(c1ccc(C(F)(F)F)cc1)N1CCN(CCO)CC1 (racemic) | 28 | 0.6 | 17 |
| O=C(c1ccccc1)c1cc(Cl)ccc1NC(=O)C(c1ccc(Br)cc1)N1CCN(CCO)CC1 (racemic) | 31 | 0.56 | 17 |
| O=C(c1ccccc1)c1cc(Cl)ccc1NC(=O)C(c1ccc(-c2ccccc2)cc1)N1CCN(CCO)CC1 (racemic) | 59 | 0.28 | 16 |
| O=C(c1ccccc1)c1cc(Cl)ccc1NC(=O)C(c1cccc2ccccc12)N1CCN(CCO)CC1 (racemic) | 18 | 0.95 | 17 |

| Structure (SMILES) | Ratio CC50/IC50 [1] | IC50 [2] [µM] | CC50 at 72 h [3] [µM] |
| --- | --- | --- | --- |
| O=C(c1ccccc1)c1cc(Cl)ccc1NC(=O)C(c1ccc2ccccc2c1)N1CCN(CCO)CC1 (racemic) | 94 | 0.18 | 17 |
| O=C(c1ccccc1)c1cc(Cl)ccc1NC(=O)C(c1ccccc1)N1CCOCC1 (racemic) | 6 | 6.72 | 39 |
| O=C(c1ccccc1)c1cc(Cl)ccc1NC(=O)C(c1ccccc1)N1CC[S+]([O-])CC1 (racemic) | 8 | 9.02 | 71 |
| O=C(c1ccccc1)c1cc(Cl)ccc1NC(=O)C(c1ccccc1)n1ccnc1 (racemic) | 12 | 4.51 | 55 |
| Cl.NC(C(=O)Nc1ccc(Cl)cc1C(=O)c1ccccc1)c1ccccc1 (racemic) | 6 | 6.71 | 37 |
| NC(CO)C(=O)Nc1ccc(Cl)cc1C(=O)c1ccccc1 (racemic) |  | > 20 |  |
| Cl.NC(Cc1ccccc1)C(=O)Nc1ccc(Cl)cc1C(=O)c1ccccc1 (racemic) | 3 | 14.1 | 38 |
| O=C(c1ccccc1)c1cc(Cl)ccc1NC(=O)C(c1ccccc1)N1CCN(c2ccccc2)CC1 (racemic) | 5 | > 20 | > 98 |
| O=C(c1ccccc1)c1cc(Cl)ccc1NC(=O)C(c1ccccc1)N1CCN(c2ccc([N+](=O)[O-])cc2)CC1 (racemic) | 5 | > 20 | > 90 |
| O=C(c1ccccc1)c1cc(Cl)ccc1NC(=O)C(c1ccccc1)N1CCN(Cc2ccccc2)CC1 (racemic) | 6 | > 20 | > 118 |
| O=CN1CCN(C(C(=O)Nc2ccc(Cl)cc2C(=O)c2ccccc2)c2ccccc2)CC1 (racemic) | 13 | 3.77 | 50 |
| CCOC(=O)N1CCN(C(C(=O)Nc2ccc(Cl)cc2C(=O)c2ccccc2)c2ccccc2)CC1 (racemic) | 15 | 4.26 | 64 |
| O=C(c1ccccc1)c1cc(Cl)ccc1NC(=O)C(c1ccccc1)N1CCN(CCO)CC1 (racemic) | 150 | 0.33 | 49 |
| O=C(c1ccccc1)c1cc(Cl)ccc1NC(=O)C(c1ccccc1)N1CCCCC1 (racemic) | 6 | 10.2 | 63 |
| O=C1CCN(C(C(=O)Nc2ccc(Cl)cc2C(=O)c2ccccc2)c2ccccc2)CC1 (racemic) | 4 | 7.43 | 27 |
| CN1CCN(C(C(=O)Nc2ccc(Cl)cc2C(=O)c2ccccc2)c2ccccc2)CC1 (racemic) | 18 | 3.54 | 63 |
| CCN1CCN(C(C(=O)Nc2ccc(Cl)cc2C(=O)c2ccccc2)c2ccccc2)CC1 (racemic) | 21 | 3.62 | 76 |
| CN1CCN(C(=O)NC(C(=O)Nc2ccc(Cl)cc2C(=O)c2ccccc2)c2ccccc2)CC1 (single isomer, unassigned) | 17 | 4.21 | 72 |
